Assay results collected from several papers.
Compare with care: the assays were run in different laboratories.
Cell line: BT-549
Read-out: cell growth or viability

| Structure (SMILES) | test | setting | measurement | result |
| --- | --- | --- | --- | --- |
| O=C1Nc2ccccc2C1=NNc1nnc2n1N=C(c1ccccc1)CS2 | SRB | 10 µM | inhibition | 28% |
| COc1cccc2c1C(=O)c1c(O)c3c(c(O)c1C2=O)C[C@@](O)(C(=O)CO)C[C@@H]3O[C@H]1C[C@H](N)[C@H](O)[C@H](C)O1 | neutral red | 48 h | IC50 | 1.05 µg/mL |
| COc1cc(-c2ccc(-c3ccc(C(=N)N)nc3)s2)cc(OC)c1OC | SRB | – | GI50 | 1670 nM |
| COc1ccc(C(=O)/C=C/c2cccc(Cl)c2Cl)cc1S(N)(=O)=O | SRB | 48 h | GI50 | 4700 nM |
| COc1ccc(-c2ccc(-c3ccc(C(=N)N)nc3)s2)cc1 | SRB | – | GI50 | 1700 nM |
| Cl.Oc1cccc2c1[nH]c1c(C3=CC4(O)CC/C=C\CCCCN5CCC3C3(CC6/C=C\CCCCN6C43)C5)nccc12 (single isomer, unassigned; (+)) | neutral red | 48 h | IC50 | 1.05 µg/mL |
| CC(=O)O[C@H]1C(=O)[C@@]2(C)[C@H]([C@H](OC(=O)c3ccccc3)[C@]3(O)C[C@H](OC(=O)[C@H](O)[C@@H](NC(=O)c4ccccc4)c4ccccc4)C(C)=C1C3(C)C)[C@]1(OC(C)=O)CO[C@@H]1C[C@@H]2O | ATP luminescence | 72 h | IC50 | 3.1 nM |
| C#C[C@@]1(O)[C@@H](CO)O[C@@H](n2cc(Br)c3c(N)ncnc32)[C@@H]1O | SRB | – | GI50 | 147 nM |
| CC(=O)O[C@@]12CO[C@@H]1C[C@H](O)[C@@]1(C)C(=O)[C@H](O)C3=C(C)[C@@H](OC(=O)[C@H](O)[C@@H](NC(=O)OC(C)(C)C)c4ccccc4)C[C@@](O)([C@@H](OC(=O)c4ccccc4)[C@H]21)C3(C)C | ATP luminescence | 72 h | IC50 | 1 nM |
| COc1ccc(C(=O)/C=C/c2cccc3ccccc23)cc1S(N)(=O)=O | SRB | 48 h | GI50 | 1800 nM |
| COc1cccc(Oc2ccccc2NC(=O)CNC(=O)c2cccc3ccccc23)c1 | SRB | 48 h | GI50 | 295 nM |
